Test results reported in ChEMBL document CHEMBL4431316, “New 6-Aminoquinoxaline Derivatives with Neuroprotective Effect on Dopaminergic Neurons in Cellular and Animal Parkinson Disease Models” (J Med Chem, 2016).
Active and inactive are the calls of the source. The rule behind the calls is not given here.

Columns and labels:
Astrocyte [1] = assay: Neuroprotective activity in Sprague-Dawley rat astrocytes assessed as [methyl-3H]thymidine incorporation at 10 to 50 uM after 8 days by liquid scintillation counting assay relative to control; assay type: functional
Summary of the method: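 Glial proliferation in midbrain cultures measured as [methyl-3H]-thymidine incorporation at 8 DIV, with test compound 10-50 µM. DbcAMP 1 mM as positive control. Expressed as % of control.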

Rattus norvegicus [2] = organism: Rattus norvegicus; assay: (§1) Neuroprotective activity in Sprague-Dawley rat DA neuron death PD model assessed as survival of Th immunopositive cells at 50 uM after 10 days by immunofluorescence assay; assay type: functional
Summary of the method: (§2)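 Midbrain cultures in which DA neurons die spontaneously and selectively through a mechanism involving immature astrocytes and calcium dyshomeostasis. Compounds were present for 10 days in vitro, screened at 50 µM (100 µM for one analog) and retested at 10 µM. dbcAMP 1 mM served as reference. Surviving TH+ neurons were counted and expressed as % of corresponding untreated control cultures.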

Astrocyte [3] = assay: Neuroprotective activity in Sprague-Dawley rat astrocytes assessed as effect on vimentin positive cell density and morphology at 10 uM by fluorescence microscopic method; assay type: functional, cell-based
Summary of the method: (§3)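 Midbrain cultures labelled for vimentin, a glial marker. Density and morphology of glial cells scored semi-quantitatively by fluorescence microscopy. Compounds tested at 10 and 50 µM, one at 100 µM; dbcAMP as reference.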

Astrocyte [4] = assay: Neuroprotective activity in Sprague-Dawley rat astrocytes assessed as effect on vimentin positive cell density and morphology at 50 uM by fluorescence microscopic method; assay type: functional, cell-based; summary of the method: as §3
[5] = (§4) Neuroprotective activity in Sprague-Dawley rat DA neuron death PD model assessed as survival of Th immunopositive cells at 10 uM after 10 days by immunofluorescence assay relative to control; assay type: functional; conditions: 240 h, read-out: Survival; summary of the method: as §2
Rattus norvegicus [6] = organism: Rattus norvegicus; assay: Antioxidant activity in Sprague-Dawley rat DA neuron assessed as reduction in ferrous iron-mediated neuron death at 10 uM; assay type: functional
Summary of the method: (§5)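 Midbrain cultures with DA cell death driven by a Fenton-type reaction, ferrous iron reacting with molecular oxygen in the medium (chronic oxidative stress). Test compound 1-10 µM; desferrioxamine 10 µM as positive control. Readout is DA neuron (TH+) survival. P < 0.05 vs control cultures.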

Rattus norvegicus [7] = organism: Rattus norvegicus; assay: Antioxidant activity in Sprague-Dawley rat DA neuron assessed as reduction in ferrous iron-mediated neuron death at 5 uM; assay type: functional; summary of the method: as §5
Astrocyte [8] = assay: Neuroprotective activity in Sprague-Dawley rat astrocytes assessed as effect on vimentin positive cell density and morphology at 100 uM by fluorescence microscopic method; assay type: functional, cell-based; summary of the method: as §3
[9] = Neuroprotective activity in Sprague-Dawley rat DA neuron death PD model assessed as survival of Th immunopositive cells at 100 uM after 10 days by immunofluorescence assay relative to control; assay type: functional; conditions: 240 h, read-out: Survival; summary of the method: as §2
Rattus norvegicus [10] = organism: Rattus norvegicus; assay: Neuroprotective activity in Sprague-Dawley rat DA neuron death PD model assessed as increase in [2,5,6-3H]DA uptake at 1 mM after 10 days by liquid scintillation counting spectrometric analysis; assay type: functional
Summary of the method: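 Midbrain cultures in which DA neurons die spontaneously and selectively. Treated with test compound (10-50 µM) or dbcAMP (1 mM, reference) up to 10 DIV. Tritium-labeled DA uptake quantified as a marker of DA cell function and differentiation. Uptake rate per TH+ neuron also derived. *P < 0.05 vs control.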

Astrocyte [11] = assay: Neuroprotective activity in Sprague-Dawley rat astrocytes assessed as effect on vimentin positive cell density and morphology at 1 mM by fluorescence microscopic method; assay type: functional, cell-based; summary of the method: as §3
[12] = Neuroprotective activity in Sprague-Dawley rat DA neuron death PD model assessed as survival of Th immunopositive cells at 1 mM after 10 days by immunofluorescence assay relative to control; assay type: functional; conditions: 240 h, read-out: Survival; summary of the method: as §2
Rattus norvegicus [13] = organism: Rattus norvegicus; assay: as §4; assay type: functional; summary of the method: as §2
[14] = as §1; assay type: functional; conditions: 240 h, read-out: Survival; summary of the method: as §2

Q: Which Activity (Astrocyte [1]) does the source give for `C#CCNc1ccc2nc(C)c(-c3ccc(C)cc3)nc2c1` here?
A: inactive

Q: What about the Activity (Rattus norvegicus [2]) of the same compound?
A: inactive

Q: With `Cc1nc2ccc(N)c(Cl)c2nc1-c1ccccc1` as the compound, how does the Activity (Rattus norvegicus [2]) read?
A: Active

Q: With `C#CCNc1ccc2nc(C)c(-c3ccc(Cl)c(Cl)c3)nc2c1` as the compound, how does the Activity (Astrocyte [1]) read?
A: inactive

Q: What about the Activity (Rattus norvegicus [2]) of the same compound?
A: inactive

Q: Which Activity (Rattus norvegicus [2]) does the source give for `COc1ccc(-c2nc3cc(N)ccc3nc2-c2ccccc2)cc1` here?
A: inactive

Q: For `C#CCNc1ccc2nc(C)c(-c3ccccc3)nc2c1Br`, which Activity (Rattus norvegicus [2]) is on record?
A: Active

Q: Which Activity (Rattus norvegicus [2]) does the source give for `Nc1ccc2ncc(-c3cnc4ccccc4c3)nc2c1` here?
A: Active

Q: Which Activity (Astrocyte [3]) does the source give for `Nc1ccc2ncc(-c3ccc(F)cc3)nc2c1` here?
A: inactive

Q: What about the Activity (Rattus norvegicus [2]) of the same compound?
A: Active

Q: What about the Activity (Astrocyte [4]) of the same compound?
A: inactive

Q: What about the viability at 10 µM [5] of the same compound?
A: 144%

Q: With `C#CCNc1ccc2nc(C)c(-c3ccc(F)cc3)nc2c1` as the compound, how does the Activity (Rattus norvegicus [2]) read?
A: Active

Q: Which Activity (Rattus norvegicus [2]) does the source give for `Cc1nc2ccc(N)cc2nc1-c1ccc2ccccc2c1` here?
A: inactive

Q: For `CC(=O)N(O)CCCCCNC(=O)CCC(=O)N(O)CCCCCNC(=O)CCC(=O)N(O)CCCCCN`, which Activity (Rattus norvegicus [6]) is on record?
A: Active

Q: With `C#CCNc1ccc2nc(C)c(-c3cc(OC)c(OC)c(OC)c3)nc2c1` as the compound, how does the Activity (Astrocyte [1]) read?
A: inactive

Q: With `Cc1nc2ccc(N)cc2nc1-c1ccccc1` as the compound, how does the Activity (Rattus norvegicus [7]) read?
A: Active

Q: And the Activity (Astrocyte [3])?
A: inactive

Q: What about the Activity (Astrocyte [8]) of the same compound?
A: Active

Q: What about the viability at 100 µM [9] of the same compound?
A: 199%

Q: Which results are given for `CCCC(=O)Nc1ncnc2c1ncn2[C@@H]1O[C@@H]2COP(=O)(O)O[C@H]2[C@H]1OC(=O)CCC` [BUCLADESINE]?
A: Activity (Rattus norvegicus [10]): Active; Activity (Astrocyte [11]): Active; viability at 1000 µM [12]: 225%

Q: With `Nc1ccc2ncc(-c3cccnc3)nc2c1` as the compound, how does the Activity (Rattus norvegicus [2]) read?
A: Active

Q: Which Activity (Astrocyte [1]) does the source give for `C#CCNc1ccc2nc(C)c(-c3ccc(OC)cc3)nc2c1` here?
A: inactive

Q: For `Nc1ccc2ncc(-c3cccc(O)c3)nc2c1`, which Activity (Rattus norvegicus [2]) is on record?
A: Active

Q: What about the Activity (Rattus norvegicus [13]) of the same compound?
A: inactive

Q: With `C#CCNc1ccc2nc(C)c(-c3ccccc3)nc2c1` as the compound, how does the Activity (Rattus norvegicus [2]) read?
A: Active

Q: For `Cc1ccc(-c2nc3cc(N)ccc3nc2C)cc1`, which Activity (Rattus norvegicus [2]) is on record?
A: inactive

Q: With `C#CCNc1ccc2ncc(-c3ccccc3)nc2c1` as the compound, how does the Activity (Astrocyte [3]) read?
A: inactive

Q: And the Activity (Rattus norvegicus [2])?
A: Active

Q: And the Activity (Astrocyte [4])?
A: Active

Q: What about the viability at 10 µM [5] of the same compound?
A: 212%

Q: For `Cc1nc2ccc(N)cc2nc1C`, which Activity (Rattus norvegicus [2]) is on record?
A: inactive

Q: For `Cc1nc2ccc(N)cc2nc1-c1ccc(Cl)cc1`, which Activity (Rattus norvegicus [2]) is on record?
A: inactive

Q: For `C#CCNc1ccc2nc(C)c(-c3ccc4ccccc4c3)nc2c1`, which Activity (Astrocyte [1]) is on record?
A: inactive

Q: And the Activity (Rattus norvegicus [2])?
A: inactive

Q: Which Activity (Rattus norvegicus [2]) does the source give for `C#Cc1cnc2ccc(N)cc2n1` here?
A: inactive

Q: With `Cc1nc2ccc(N)cc2nc1-c1ccc(Cl)c(Cl)c1` as the compound, how does the Activity (Rattus norvegicus [2]) read?
A: Active

Q: For `Nc1ccc2ncc(-c3cccc4ccccc34)nc2c1`, which Activity (Rattus norvegicus [2]) is on record?
A: Active

Q: What does the source list for `C#CCNc1ccc2nc(C)c(-c3ccc(Cl)cc3)nc2c1`?
A: Activity (Astrocyte [1]): inactive; Activity (Rattus norvegicus [2]): inactive

Q: Which results are given for `Cc1nc2ccc(N)c(Br)c2nc1-c1ccccc1`?
A: Activity (Rattus norvegicus [2]): Active; Activity (Rattus norvegicus [13]): inactive

Q: Which results are given for `COc1cc(-c2cnc3ccc(N)cc3n2)cc(OC)c1OC`?
A: Activity (Rattus norvegicus [2]): Active; Activity (Rattus norvegicus [13]): inactive

Q: Which Activity (Astrocyte [3]) does the source give for `Nc1ccc2nc(-c3ccccc3)cnc2c1` here?
A: inactive

Q: What about the viability at 50 µM [14] of the same compound?
A: 187%

Q: And the Activity (Astrocyte [4])?
A: inactive

Q: What about the viability at 10 µM [5] of the same compound?
A: 134%

Q: For `Nc1ccc2ncc(Cl)nc2c1`, which Activity (Rattus norvegicus [2]) is on record?
A: Active

Q: For `Nc1ccc2ncc(-c3ccc4ccccc4c3)nc2c1`, which Activity (Rattus norvegicus [2]) is on record?
A: Active

Q: Which Activity (Rattus norvegicus [2]) does the source give for `Cc1nc2ccc(N)cc2nc1-c1ccc(F)cc1` here?
A: Active

Q: Which Activity (Rattus norvegicus [2]) does the source give for `COc1ccc(-c2nc3cc(N)ccc3nc2C)cc1OC` here?
A: inactive

Q: Which Activity (Astrocyte [1]) does the source give for `C#CC(C)(C)Nc1ccc2nc(C)c(-c3ccccc3)nc2c1` here?
A: inactive

Q: What about the Activity (Rattus norvegicus [2]) of the same compound?
A: inactive

Q: Which Activity (Rattus norvegicus [2]) does the source give for `Cc1nc2cc(Br)c(N)c(Cl)c2nc1-c1ccccc1` here?
A: inactive

Q: For `COc1ccc(-c2nc3cc(N)ccc3nc2C)cc1`, which Activity (Rattus norvegicus [2]) is on record?
A: inactive

Q: Which Activity (Rattus norvegicus [2]) does the source give for `COc1ccc(C#Cc2cnc3ccc(N)cc3n2)cc1` here?
A: inactive

Q: For `Cc1nc2ccc(N)cc2nc1-c1ccc(-c2ccccc2)cc1`, which Activity (Rattus norvegicus [2]) is on record?
A: inactive

Q: For `C#CCNc1ccc2ncc(-c3ccc(F)cc3)nc2c1`, which Activity (Astrocyte [3]) is on record?
A: inactive

Q: And the Activity (Rattus norvegicus [2])?
A: Active

Q: What about the Activity (Astrocyte [4]) of the same compound?
A: Active
